Results gathered from unrelated publications.
CA12: Carbonic anhydrase 12 (CA12, Homo sapiens, UniProt O43570)
DRD3: D(3) dopamine receptor (DRD3, Homo sapiens, UniProt P35462)
SLC6A3: Sodium-dependent dopamine transporter (SLC6A3, Homo sapiens, UniProt Q01959)

For `O=C(OC1CCCCC1)c1ccc(=O)oc1`, the Ki was 3.12 µM (CA12; enzyme activity; inhibitor; stopped-flow).
With `Cc1[nH]c(C)c(S(=O)(=O)Nc2ccc(C(F)(F)F)c(Cl)c2)c1C(=O)O` the IC50 was 19 µM (DRD3; G protein activation; antagonist; BRET).
`N#CSCc1cc(=O)oc2cc(O)ccc12` gave a Ki of 0.0236 µM (CA12; enzyme activity; inhibitor; stopped-flow).
`CNC(=O)[C@@]12C[C@@H]1[C@@H](n1cnc3c(NCc4cccc(Cl)c4)nc(C#Cc4ccc(Cl)s4)nc31)[C@H](O)[C@@H]2O` gave a Ki of 1.6 µM (SLC6A3; ligand displacement; radioligand).
The IC50 of `Cc1[nH]c(C)c(S(=O)(=O)Nc2ccc(C(F)(F)F)c(Cl)c2)c1C(=O)NCC(F)(F)F` is reported as 4 µM (DRD3; G protein activation; antagonist; BRET).
`CNC(=O)[C@@]12C[C@@H]1[C@@H](n1cnc3c(Nc4ccccc4)nc(C#Cc4ccc(Cl)s4)nc31)[C@H](O)[C@@H]2O` has a Ki of 1.6 µM (SLC6A3; ligand displacement; radioligand).
For `Cc1[nH]c(C)c(S(=O)(=O)Nc2ccc([N+](=O)[O-])c(Cl)c2)c1C(=O)N1CCC(F)(F)C1`, the IC50 was 40 µM (DRD3; β-arrestin recruitment; antagonist).
For `CCOC(=O)c1ccc(=O)oc1`, the Ki was 92.6 µM (CA12; enzyme activity; inhibitor; stopped-flow).
The Ki of `N#C[C@@]12C[C@@H]1[C@@H](n1cnc3c(Nc4ccccc4)nc(C#Cc4ccc(Cl)s4)nc31)[C@H](O)[C@@H]2O` is reported as 1.5 µM (SLC6A3; ligand displacement; radioligand).
The Ki of `C#CCOC(=O)c1ccc(=O)oc1` is reported as 76.3 µM (CA12; enzyme activity; inhibitor; stopped-flow).
For `OCc1ccccc1O[C@@H]1O[C@H](CO)[C@@H](O)[C@H](O)[C@H]1O`, the EC50 was 5520 µM (Taste receptor type 2 member 16 (TAS2R16, Homo sapiens, UniProt Q9NYV7, N96T); inositol phosphate; agonist; TR-FRET).
For `COc1ccc(-n2cc(CNC(=O)c3ccc(=O)oc3)nn2)cc1`, the Ki was 58.7 µM (CA12; enzyme activity; inhibitor; stopped-flow).
`Cc1[nH]c(C)c(S(=O)(=O)Nc2ccc(C(F)(F)F)c(Cl)c2)c1C(=O)N1C[C@@H](F)[C@H](F)C1` (relative stereo) has an IC50 of 0.58 µM (DRD3; G protein activation; antagonist; BRET).
`CCOC(=O)[C@@]12C[C@@H]1[C@@H](n1cnc3c(NCCCCCc4ccccc4)nc(I)nc31)[C@H](O)[C@@H]2O` gave a Ki of 1.6 µM (SLC6A3; ligand displacement; radioligand).
`C#CCNC(=O)c1ccc(=O)oc1` has a Ki of 68.1 µM (CA12; enzyme activity; inhibitor; stopped-flow).
`Cc1[nH]c(C)c(S(=O)(=O)Nc2cc(Cl)cc(Cl)c2Cl)c1C(=O)N1CCC(F)(F)C1` gave an IC50 of 14.8 µM (DRD3; G protein activation; antagonist; BRET).
`O=C(Oc1ccccc1)c1ccc(=O)oc1` gave a Ki of 65.7 µM (CA12; enzyme activity; inhibitor; stopped-flow).
`OC[C@@]12C[C@@H]1[C@@H](n1cnc3c(N[C@@H](C4CCC4)C4CC4)nc(C#Cc4ccc(Cl)s4)nc31)[C@H](O)[C@@H]2O` gave a Ki of 0.89 µM (SLC6A3; ligand displacement; radioligand).
